Laboratory results published in ChEMBL document CHEMBL2311293, “Discovery of agonists of cannabinoid receptor 1 with restricted central nervous system penetration aimed for treatment of gastroesophageal reflux disease” (J Med Chem, 2013).
In brackets after ≈: the same amount, converted by molar mass.

Columns and labels:
[1] = Lipophilicity, log D of the compound; conditions: octanol/water
[2] = target: Cannabinoid receptor 2 (Homo sapiens, UniProt P34972); test: Displacement of [3H]-CP55,940 from human CB2 receptor expressed in Sf9 cell membranes by scintillation counting analysis
How it was run: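 Membranes from Sf9 cells expressing cloned hCB2 (baculovirus) in 50 mM Tris, 2.5 mM EDTA, 5 mM MgCl2, 0.5 mg/mL fatty-acid-free BSA, pH 7.4. 60 min at rt, GF/B filtration, scintillation counting. 10-point curves; IC50 mean of three independent experiments.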

[3] = target: T1, Cannabinoid receptor 1 (Homo sapiens, UniProt P21554); test: Displacement of [3H]-CP55,940 from human CB1 receptor expressed in HEK293S cell membranes by scintillation counting analysis
[4] = target: T1, Cannabinoid receptor 1; test: Agonist activity at human CB1 receptor expressed in HEK293S cell membranes after 1 hr by GTPgamma[35S] binding assay relative to WIN 55,212-2
How it was run: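 HEK293S membranes with cloned human CB1 (5 µg protein/well) in Hepes buffer pH 7.4, 100 mM NaCl, 5 mM MgCl2, 1 mM EDTA, 0.1% BSA, 15 µM GDP final. GTPγ[35S] added to start, 1 h at rt, filtered, counted. Basal from 8 wells; maximum from 8 wells with 10 µM reference agonist. Emax expressed as % of that reference. 10-point curves; mean of three experiments.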

[5] = target: T1, Cannabinoid receptor 1; test: Agonist activity at human CB1 receptor expressed in HEK293S cell membranes after 1 hr by GTPgamma[35S] binding assay
[6] = Ratio of drug level in brain to plasma in Sprague-Dawley rat; type: ADME, cell-free; conditions: for Kp: Sprague-Dawley, brain and plasma, read-out: BPR
How it was run: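 Total brain-to-plasma ratio from in vivo Sprague-Dawley rat samples, compound given as 4 h constant-rate i.v. infusion to steady state.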

[7] = Ratio of unbound fraction in brain to plasma in Sprague-Dawley rat; type: ADME, cell-free
How it was run: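 Steady-state total brain/plasma ratio in Sprague-Dawley rats after 4 h constant-rate i.v. infusion, corrected by unbound fraction in brain (rat brain slices) and in plasma (equilibrium dialysis).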

[8] = (§1) Apparent permeability from apical to basolateral side in human Caco2 cells at pH 7.4; type: ADME, cell-based; conditions: Caco-2, pH 7.4
How it was run: (§2)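 Caco-2 monolayers at pH 7.4, apparent permeability measured for apical-to-basolateral transport.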

[9] = tested on: Caco-2; test: as §1; type: ADME, cell-based; conditions: Caco-2, pH 7.4; how it was run: as §2
[10] = Solubility of the compound in Hank's balanced saline solution at pH 7.4 after 24 hrs by HPLC analysis; type: physicochemical
How it was run: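 Compound in DMSO added to Hanks balanced saline solution pH 7.4, shaken 24 h.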

[11] = target: Voltage-gated inwardly rectifying potassium channel KCNH2 (Homo sapiens, UniProt Q12809); test: Inhibition of human ERG expressed in CHO cells by patch clamp assay; type: cell-based
How it was run: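 Patch clamp (IonWorks) in CHO cells expressing hERG.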

[12] = Clearance in Sprague-Dawley rat at 2 umol/kg, iv; type: ADME, organism-based; conditions: in vivo
How it was run: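 Sprague-Dawley rats given 2 µmol/kg i.v.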

[13] = Oral bioavailability in Sprague-Dawley rat at 10 umol/kg; type: ADME, organism-based; conditions: in vivo
How it was run: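 Sprague-Dawley rats given 10 µmol/kg p.o., with i.v. reference dose of 2 µmol/kg.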

[14] = target: Cytochrome P450 2C9 (Homo sapiens, UniProt P11712); test: Inhibition of human recombinant CYP2C9 expressed in Escherichia coli cells; type: ADME
[15] = target: Cytochrome P450 3A4 (Homo sapiens, UniProt P08684); test: Inhibition of human recombinant CYP3A4 expressed in Escherichia coli cells; type: ADME
[16] = Agonist activity at dog CB1 receptor expressed in HEK293S cell membranes after 1 hr by GTPgamma[35S] binding assay; design: species or system Canis lupus familiaris
How it was run: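 Dog CB1 stably expressed in HEK293S membranes, handled as for human CB1: Hepes buffer pH 7.4 with 100 mM NaCl, 5 mM MgCl2, 1 mM EDTA, 0.1% BSA, 15 µM GDP (final); 5 µg protein/well; GTPγ[35S] tracer; 1 h at rt; filtration and scintillation counting; 10-point curves; mean of three independent experiments.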

[17] = tested on: Canis familiaris; test: Inhibition of transient lower esophageal sphincter relaxations in intragastrically dosed dog; type: functional, organism-based; conditions: Canis lupus familiaris
How it was run: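 Dogs with esophagostomy and water-perfused Dentsleeve manometry (gastric, LES, esophageal pressures). Dosed intragastrically 30 min before start; TLESRs counted over 45 min. TLESR: LES pressure falls >1 mmHg/s to <2 mmHg above gastric, lasting >1 s, no swallow within 2 s before. Each dog its own control against five prior control runs; mean ± S.E.M.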

[18] = tested on: Canis familiaris; test: Inhibition of transient lower esophageal sphincter relaxations in dog at 2 umol/kg dosed intragastrically measured after 10 mins; type: functional; conditions: Canis lupus familiaris, po
[19] = tested on: Canis familiaris; test: Inhibition of transient lower esophageal sphincter relaxations in dog at 1 umol/kg dosed measured after 10 mins; type: functional; conditions: Canis lupus familiaris

Sequence of Cytochrome P450 3A4 (P08684 whole entry): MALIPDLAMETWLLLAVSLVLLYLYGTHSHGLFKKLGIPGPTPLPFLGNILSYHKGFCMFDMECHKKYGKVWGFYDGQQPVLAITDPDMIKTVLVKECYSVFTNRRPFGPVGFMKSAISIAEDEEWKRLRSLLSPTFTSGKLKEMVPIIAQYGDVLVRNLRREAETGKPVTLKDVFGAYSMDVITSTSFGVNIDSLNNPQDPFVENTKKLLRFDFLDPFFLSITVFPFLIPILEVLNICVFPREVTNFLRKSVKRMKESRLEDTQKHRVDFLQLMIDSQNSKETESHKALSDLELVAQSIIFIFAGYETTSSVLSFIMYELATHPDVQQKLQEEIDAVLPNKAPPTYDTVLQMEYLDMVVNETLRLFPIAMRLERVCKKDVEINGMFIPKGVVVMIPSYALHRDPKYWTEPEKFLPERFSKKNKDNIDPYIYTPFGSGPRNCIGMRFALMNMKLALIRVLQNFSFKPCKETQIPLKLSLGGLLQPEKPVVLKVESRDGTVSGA
T1 sequence (P21554 whole entry): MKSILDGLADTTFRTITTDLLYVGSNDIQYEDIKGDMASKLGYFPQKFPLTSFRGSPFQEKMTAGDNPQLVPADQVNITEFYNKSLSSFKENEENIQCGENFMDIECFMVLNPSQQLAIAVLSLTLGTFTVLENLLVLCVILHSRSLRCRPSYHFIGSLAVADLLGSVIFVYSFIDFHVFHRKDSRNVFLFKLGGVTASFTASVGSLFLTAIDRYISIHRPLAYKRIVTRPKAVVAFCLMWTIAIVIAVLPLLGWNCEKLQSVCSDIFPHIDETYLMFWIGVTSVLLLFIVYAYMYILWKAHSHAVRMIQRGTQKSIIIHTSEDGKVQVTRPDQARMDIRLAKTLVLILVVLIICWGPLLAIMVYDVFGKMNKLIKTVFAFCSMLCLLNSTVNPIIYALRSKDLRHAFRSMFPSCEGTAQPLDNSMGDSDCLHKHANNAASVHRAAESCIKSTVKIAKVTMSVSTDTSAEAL
Sequence of Cannabinoid receptor 2 (P34972 whole entry): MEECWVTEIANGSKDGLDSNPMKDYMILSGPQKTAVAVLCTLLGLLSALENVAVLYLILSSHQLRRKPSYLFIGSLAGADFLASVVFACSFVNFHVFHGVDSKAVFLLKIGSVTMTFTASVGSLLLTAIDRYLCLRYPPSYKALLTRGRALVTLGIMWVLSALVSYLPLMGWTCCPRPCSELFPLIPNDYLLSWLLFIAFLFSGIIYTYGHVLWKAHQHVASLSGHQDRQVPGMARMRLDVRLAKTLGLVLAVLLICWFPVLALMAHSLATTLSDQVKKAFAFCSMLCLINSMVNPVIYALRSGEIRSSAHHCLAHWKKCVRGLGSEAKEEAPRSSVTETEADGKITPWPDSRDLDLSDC
Sequence of Cytochrome P450 2C9 (P11712 whole entry): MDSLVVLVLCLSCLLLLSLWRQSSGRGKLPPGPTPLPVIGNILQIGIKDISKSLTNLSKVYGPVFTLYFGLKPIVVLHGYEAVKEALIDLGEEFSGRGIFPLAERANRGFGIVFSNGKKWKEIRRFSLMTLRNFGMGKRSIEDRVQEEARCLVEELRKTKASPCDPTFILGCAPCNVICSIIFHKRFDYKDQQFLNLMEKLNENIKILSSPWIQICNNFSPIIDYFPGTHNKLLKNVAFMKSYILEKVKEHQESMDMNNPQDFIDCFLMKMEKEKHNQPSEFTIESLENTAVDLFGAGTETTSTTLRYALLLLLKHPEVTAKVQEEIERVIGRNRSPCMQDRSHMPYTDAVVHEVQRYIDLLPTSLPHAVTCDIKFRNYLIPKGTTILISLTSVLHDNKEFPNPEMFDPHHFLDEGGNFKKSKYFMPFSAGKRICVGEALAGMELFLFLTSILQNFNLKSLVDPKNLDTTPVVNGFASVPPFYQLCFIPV
Sequence of Voltage-gated inwardly rectifying potassium channel KCNH2 (Q12809 whole entry): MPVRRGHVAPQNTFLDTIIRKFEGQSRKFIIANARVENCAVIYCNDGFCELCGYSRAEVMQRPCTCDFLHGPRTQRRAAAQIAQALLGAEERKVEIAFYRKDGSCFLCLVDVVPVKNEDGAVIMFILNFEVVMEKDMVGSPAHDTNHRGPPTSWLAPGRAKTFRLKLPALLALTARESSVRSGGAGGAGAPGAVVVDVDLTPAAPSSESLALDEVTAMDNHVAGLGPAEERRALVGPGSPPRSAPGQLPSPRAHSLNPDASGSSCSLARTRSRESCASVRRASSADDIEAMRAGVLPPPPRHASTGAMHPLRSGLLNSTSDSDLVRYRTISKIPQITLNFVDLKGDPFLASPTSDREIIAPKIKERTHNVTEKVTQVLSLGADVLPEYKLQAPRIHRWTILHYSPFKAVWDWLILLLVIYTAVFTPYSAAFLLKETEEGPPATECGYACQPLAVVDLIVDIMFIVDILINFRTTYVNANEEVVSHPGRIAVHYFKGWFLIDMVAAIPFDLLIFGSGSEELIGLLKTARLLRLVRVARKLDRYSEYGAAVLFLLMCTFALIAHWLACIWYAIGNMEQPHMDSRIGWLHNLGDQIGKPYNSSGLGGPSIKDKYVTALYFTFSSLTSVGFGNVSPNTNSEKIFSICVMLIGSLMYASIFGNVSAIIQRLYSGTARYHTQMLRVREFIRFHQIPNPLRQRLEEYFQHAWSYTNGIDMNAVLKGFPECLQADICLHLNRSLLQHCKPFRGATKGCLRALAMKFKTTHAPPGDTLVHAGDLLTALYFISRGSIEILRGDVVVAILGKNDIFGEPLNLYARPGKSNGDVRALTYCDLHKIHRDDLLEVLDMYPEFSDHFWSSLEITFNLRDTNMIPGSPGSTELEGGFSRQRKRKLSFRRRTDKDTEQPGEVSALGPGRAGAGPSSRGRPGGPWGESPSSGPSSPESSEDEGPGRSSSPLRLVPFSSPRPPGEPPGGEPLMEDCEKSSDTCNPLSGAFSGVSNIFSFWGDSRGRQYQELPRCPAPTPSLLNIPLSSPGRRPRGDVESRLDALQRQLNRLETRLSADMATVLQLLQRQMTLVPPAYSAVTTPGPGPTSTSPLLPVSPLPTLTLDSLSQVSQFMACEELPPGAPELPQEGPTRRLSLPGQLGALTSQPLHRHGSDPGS

O=C(NCC1CCCCC1)c1ncccc1NC(=O)c1cccc2ccccc12
logD [1]: 8.1
IC50 [2]: 0.11 µM
IC50 [3]: 0.01 µM
Emax [4]: 110%
EC50 [5]: 0.024 µM

O=C(Nc1cccnc1C(=O)NCC1CCOCC1)c1ccc2ncsc2c1
logD [1]: 3.5
IC50 [2]: > 10 µM
IC50 [3]: > 6.7 µM

O=C(NCC1CCOCC1)c1ncccc1NC(=O)c1ccc(C(=O)O)c2ccccc12
IC50 [2]: > 10 µM
IC50 [3]: > 10000 µM

C[S+]([O-])Cc1ccc(C(=O)Nc2nccnc2C(=O)NCC2CCC2)c2ccccc12 (stereo in doubt; 18f) [listing 1 of 2 here]
Emax [4]: 120%

O=C(NCC1CCCCC1)c1nccnc1NC(=O)c1cccc2ccccc12
IC50 [2]: 1.4 µM
IC50 [3]: 0.091 µM
Emax [4]: 120%
EC50 [5]: 0.48 µM

O=C(NCC1CCCCC1)c1cc(Cl)ccc1NC(=O)c1cccc2ccccc12
logD [1]: 7.8
IC50 [2]: 1.8 µM
IC50 [3]: 0.16 µM
Emax [4]: 77%
EC50 [5]: 0.26 µM

O=C(NCC1CCOCC1)c1ncccc1NC(=O)c1cccc2ccccc12
Kp [6]: 3
logD [1]: 5.1
IC50 [2]: 0.26 µM
IC50 [3]: 0.031 µM
Emax [4]: 110%
EC50 [5]: 0.081 µM

CN(C)Cc1ccc(C(=O)Nc2cccnc2C(=O)NCC2CCC2)c2ccccc12
IC50 [2]: 0.19 µM
Emax [4]: 100%
EC50 [5]: 0.18 µM

O=C(NCC1CCC1)c1ncccc1NC(=O)c1ccc(Cn2cccc2)c2ccccc12
IC50 [2]: 0.34 µM
Emax [4]: 82%
EC50 [5]: 0.17 µM

COc1ccc(NC(=O)c2ccnc3ccccc23)c(C(=O)NCC2CCC2)n1
logD [1]: 5.9
IC50 [2]: 0.1 µM
IC50 [3]: 15 µM
Emax [4]: 51%
EC50 [5]: 0.016 µM

COc1ccc(NC(=O)c2ccc(Cn3ccnn3)c3ccccc23)c(C(=O)NCC2CCC2)n1
Kp [6]: 0.31
BPR [7]: 0.093
Papp A→B [8]: 0.96 ×10⁻⁶ cm/s
logD [1]: 5.7
IC50 [3]: 0.00097 µM
Emax [4]: 54%
EC50 [5]: 0.0013 µM

O=C(NCC1CCC1)c1nc(OCCO)ccc1NC(=O)c1ccnc2ccccc12
logD [1]: 4
IC50 [2]: 2.5 µM
IC50 [3]: 73 µM
Emax [4]: 51%
EC50 [5]: 0.12 µM

C[S+]([O-])Cc1ccc(C(=O)Nc2nccnc2C(=O)NCC2CCC2)c2ccccc12 (single isomer, unassigned) [listing 1 of 2 here]
Emax [4]: 110%

C[S+]([O-])Cc1ccc(C(=O)Nc2cccnc2C(=O)NCC2CCC2)c2ccccc12 (stereo not drawn)
logD [1]: 4.6
IC50 [3]: 7 µM
Emax [4]: 110%
EC50 [5]: 0.0059 µM

C[S@@+]([O-])Cc1ccc(C(=O)Nc2cccnc2C(=O)NCC2CCOCC2)c2ccccc12
Kp [6]: 0.031
BPR [7]: 0.03
Papp A→B [8]: 26 ×10⁻⁶ cm/s
logD [1]: 2.9
IC50 [3]: 0.021 µM
Emax [4]: 100%
EC50 [5]: 0.031 µM

O=C(NCC1CCC1)c1ncccc1NC(=O)c1cccc2cnccc12
logD [1]: 5.1
IC50 [2]: 0.038 µM
IC50 [3]: 0.22 µM

COCc1ccc(C(=O)Nc2cccnc2C(=O)NCC2CCC2)c2ccccc12
IC50 [2]: 0.019 µM
Emax [4]: 110%
EC50 [5]: 0.0059 µM

O=C(Nc1cccnc1C(=O)NCC1CCOCC1)c1cccc2c1OCCO2
logD [1]: 3.8
IC50 [2]: 5.7 µM
IC50 [3]: 1.2 µM

O=C(NCC1CCC1)c1ncccc1NC(=O)c1cccc2ccccc12
IC50 [2]: 0.026 µM
IC50 [3]: 0.0061 µM
Emax [4]: 110%
EC50 [5]: 0.023 µM

O=C(NCC1CCCCC1)c1cnccc1NC(=O)c1cccc2ccccc12
logD [1]: 6.1
IC50 [2]: 9 µM
IC50 [3]: 1.4 µM

CS(=O)(=O)Cc1ccc(C(=O)Nc2cccnc2C(=O)NCC2CCC2)c2ccccc12
IC50 [3]: 240 µM
Emax [4]: 77%
EC50 [5]: 0.26 µM

O=C(NCC1CCC1)c1ncccc1NC(=O)c1ccc(Cn2cccn2)c2ccccc12
logD [1]: 6.2
IC50 [2]: 0.069 µM
IC50 [3]: 13 µM
Emax [4]: 93%
EC50 [5]: 0.023 µM

O=C(NCC1CCCCC1)c1ccncc1NC(=O)c1cccc2ccccc12
logD [1]: 5.5
IC50 [2]: > 8.9 µM
IC50 [3]: 3.6 µM

O=C(NCC1CCCCC1)c1cccnc1NC(=O)c1cccc2ccccc12
logD [1]: 4.7
IC50 [2]: > 10 µM
IC50 [3]: > 10 µM

C[S+]([O-])Cc1ccc(C(=O)Nc2nccnc2C(=O)NCC2CCC2)c2ccccc12 (single isomer, unassigned) [listing 2 of 2 here]
Kp [6]: 0.02
BPR [7]: 0.011
Papp [9]: 9 ×10⁻⁶ cm/s
logD [1]: 2.7
IC50 [3]: 0.037 µM
EC50 [5]: 0.032 µM

C[S+]([O-])Cc1ccc(C(=O)Nc2nccnc2C(=O)NCC2CCC2)c2ccccc12 (stereo in doubt; 18f) [listing 2 of 2 here]
BPR ([6]; brain): 0.022
BPR [7]: 0.03
Papp [9]: 20 ×10⁻⁶ cm/s
IC50 [2]: 0.3 µM
IC50 [3]: 0.047 µM
EC50 [5]: 0.12 µM
solubility at 24 h [10]: 87 µM (≈ 38 µg/mL)
IC50 [11]: 17 µM
clearance [12]: 26 mL/min/kg
bioavailability [13]: 52%
IC50 [14]: > 20 µM
IC50 [15]: > 20 µM

C[S+]([O-])Cc1ccc(C(=O)Nc2cccnc2C(=O)NCC2CCOCC2)c2ccccc12 (stereo not drawn)
Kp [6]: 0.018
BPR [7]: 0.01
Papp A→B [8]: 23 ×10⁻⁶ cm/s
logD [1]: 2.8
IC50 [2]: 2.5 µM
IC50 [3]: 0.049 µM
Emax [4]: 110%
EC50 [5]: 0.087 µM
solubility at 24 h [10]: 79 µM (≈ 36.8 µg/mL)
IC50 [11]: > 32 µM
clearance [12]: 14 mL/min/kg
bioavailability [13]: 31%
IC50 [14]: 19 µM
IC50 [15]: > 20 µM

O=C(NCC1CCC1)c1ncccc1NC(=O)c1ccnc2ccccc12
IC50 [2]: 0.082 µM
IC50 [3]: 0.028 µM
Emax [4]: 94%
EC50 [5]: 0.079 µM

O=C(NCC1CCC1)c1nc(OCCOCCO)ccc1NC(=O)c1ccnc2ccccc12
logD [1]: 4.1
IC50 [2]: 1.2 µM
IC50 [3]: 10 µM
Emax [4]: 130%
EC50 [5]: 0.014 µM

C[S+]([O-])Cc1ccc(C(=O)Nc2ccc(OCCOCCO)nc2C(=O)NCC2CCC2)c2ccccc12 (stereo not drawn)
EC50 [16]: 0.003 µM
Kp [6]: 0.02
BPR [7]: 0.023
Papp A→B [8]: 26 ×10⁻⁶ cm/s
logD [1]: 3.2
IC50 [2]: 0.5 µM
IC50 [3]: 0.0072 µM
Emax [4]: 120%
EC50 [5]: 0.0051 µM
IC50 [14]: 6.7 µM
IC50 [15]: 5.5 µM
inhibition [17]: Dose-dependent effect
inhibition in vivo at 2 µmol/kg [18]: 31.7%
inhibition in vivo at 1 µmol/kg [19]: 5.9%

O=C(NCC1CCOCC1)c1ncccc1NC(=O)c1cccc2nccnc12
logD [1]: 2.5
IC50 [2]: > 10 µM
IC50 [3]: > 9.9 µM

O=C(NCC1CCC1)c1ncccc1NC(=O)c1ccc(Cn2ccnn2)c2ccccc12
logD [1]: 5.3
IC50 [2]: 0.065 µM
IC50 [3]: 0.71 µM
Emax [4]: 110%
EC50 [5]: 0.0014 µM

O=C(NCC1CCC1)c1ncccc1NC(=O)c1cccc2cccnc12
logD [1]: 5.5
IC50 [2]: 0.36 µM
IC50 [3]: 0.32 µM

O=C(NCC1CCC1)c1ncccc1NC(=O)c1ccc(Cn2ccnc2)c2ccccc12
IC50 [2]: 0.33 µM
Emax [4]: 100%
EC50 [5]: 0.04 µM

C[S@+]([O-])Cc1ccc(C(=O)Nc2cccnc2C(=O)NCC2CCOCC2)c2ccccc12
Papp A→B [8]: 0.61 ×10⁻⁶ cm/s
logD [1]: 2.9
IC50 [3]: 0.6 µM
